From ChEMBL document CHEMBL4513216, “Probing the Open Global Health Chemical Diversity Library for Multistage-Active Starting Points for Next-Generation Antimalarials” (ACS Infect Dis, 2020)

Assay: Toxicity liver stage against HepG2, at 10uM
Assay type: cell-based
Parameters: test concentration 10 uM, cell line HepG2-A16-CD81EGFP
Conditions: human, HepG2-A16-CD81EGFP cells; read-out: INHIBITION
Summary of the method: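 Uninfected HepG2-A16-CD81EGFP cells, 3 × 10^3 per well, 1536-well, plated on prespotted compound at 10 μM final, parasite-free screening media added to match infected plates; puromycin 10 μM positive, DMSO 0.5% negative; run in parallel with 48 h PbLuc assay at 37 °C, 5% CO2; viability by CellTiter-Glo luminescence, normalized to controls.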

Row | Structure (SMILES) | cytotoxicity at 10 µM
1 | COc1ccnc(NC2CCN(CC(=O)Nc3ccccc3)CC2)n1 | -11%
2 | CC(=O)N1CCC(N[C@@H]2CO[C@H](CNC(=O)c3cccs3)[C@H]2O)CC1 | 1.96%
3 | COCCCNc1c(-c2ccc(Cl)cc2)c(=O)c1=O | 39.2%
4 | O=C(NC1CCN(c2ccc(-c3ccccc3F)nn2)C1)C1CCC1 (stereo unspecified) | 26%
5 | CC1c2ncc(Cn3cncn3)n2CCN1C(=O)c1ccccn1 (stereo unspecified) | -0.785%
6 | O=C([C@@H]1CCO[C@@H]2CCN(CC3CC3)C[C@H]21)N1CCCCO1 | 6.59%
7 | CN1CCc2c(C#N)c(NCCc3ccccc3)n3cnnc3c2C1 | 12.4%
8 | Cc1nc(-c2ccc(Cl)cc2)n(CC(=O)NC(C)C)c(=O)c1CCO | -8.88%
9 | Nc1nnnn1NCc1cccc(Cl)c1Cl | 11.5%
10 | c1cnc(N2CCCC(c3csc(Nc4cnccn4)n3)C2)nc1 (stereo unspecified) | 8.33%
11 | Cc1cc(-c2cnn(CCNC(=O)Cc3ccccn3)c2C2CC2)on1 | 2.8%
12 | CCc1cc(C(=O)N2CCCC(Cc3ccc(NC)nn3)C2)on1 (stereo unspecified) | -14.1%
13 | CN(C(=O)Nc1cccnc1)C1CCN(c2ccc(Cl)cc2)CC1 | -2.46%
14 | Cc1cc(C(=O)N(C)S(C)(=O)=O)ccc1F | -38.4%
15 | C1=C(CNC2CCc3ncnn3C2)COc2ccccc21 (stereo unspecified) | -2.28%
16 | COc1ccc(Cl)cc1CS(=O)(=O)Cc1nc(C)no1 | -2.53%
17 | Cc1cc(NC(=O)NCCO)nn1-c1ccc(Cl)cc1Cl | -136%
18 | CCCn1nc2c(cc1=O)CN(Cc1nc(-c3ccoc3)no1)CC2 | 8.64%
19 | Cc1ccc(C2CN(C(=O)NCc3nnc4ccccn34)CCO2)o1 (stereo unspecified) | 5.62%
20 | Cc1nn(C)c(C)c1C(=O)NC(C)CC(=O)c1cccs1 (stereo unspecified) | -5.08%
21 | CCN1CCN(C2CCN(C(C(N)=O)c3ccccc3)CC2)C1=O (stereo unspecified) | -10.3%

Row | Structure (SMILES) | cytotoxicity at 10 µM
22 | Cn1cccc1C(=O)NC(C)(C(N)=O)c1cccc(C(F)(F)F)c1 (stereo unspecified) | 3.61%
23 | CCc1nnc(C2Cc3ccccc3CN2Cc2nc(C3CC3)no2)o1 (stereo unspecified) | -8.03%
24 | CCOC(=O)NCCC(=O)NCc1ccc(Oc2ccc(F)cc2)nc1 | -18.9%
25 | Cc1cn2c(n1)CCC(NS(=O)(=O)c1cc(C)sc1C)C2 (stereo unspecified) | 2.74%
26 | CCc1ccc(C2CCCN2C(=O)NCC(=O)NCC(C)C)o1 (stereo unspecified) | 17.7%
27 | CCS(=O)(=O)NCCCNC1CSCCc2ccccc21 (stereo unspecified) | -3.66%
28 | O=C(NC1CCN(c2cccc(OC(F)(F)F)c2)C1=O)C1CC1 (stereo unspecified) | 19.2%
29 | CC(C#N)CSc1ccccc1NCC(=O)NC(=O)NC(C)(C)C (stereo unspecified) | 11.7%
30 | COc1ccc(N2CCC(N(C)C(=O)C(C)SC)CC2)cc1 (stereo unspecified) | 1.69%
31 | Cc1cccc(COc2ccc(NC(=O)C(C)NC(N)=O)c(C)c2)c1 (stereo unspecified) | -28%
32 | CCc1nnc(CN(C)CC2CCCCC2)o1 | 0.897%
33 | CS(=O)(=O)c1cccc(OCC(=O)N2CCCC2c2ccc[nH]2)c1 (stereo unspecified) | 3.92%
34 | CCN(CC)S(=O)(=O)N(Cc1ccccn1)Cc1ccccc1C | 16.9%
35 | CN(Cc1nnc(-c2ccco2)o1)C(C(N)=O)c1cccc(F)c1 (stereo unspecified) | 16.7%
36 | CN1CCOC(C(=O)Nc2ccc3c(c2)nc(C2CC2)n3C)C1 (stereo unspecified) | -5.5%
37 | CC(C)c1noc(CS(=O)(=O)CC(=O)NCCOc2ccccc2)n1 | -10%
38 | Cn1cccc1C(=O)NCc1cn2c(n1)CN(C(=O)c1ccsc1)CC2 | -112%
39 | CN1C(=O)CC(c2cnn(C)c2)C12CCN(C(=O)c1cscn1)CC2 (stereo unspecified) | -76.6%
40 | COCCN(C)C[C@@H]1CN(C(=O)C(C)(C)c2ccccc2)C[C@@H]1CO | 16.7%
41 | COc1cccc2ccc(CN3CCN(c4ncccc4C)CC3)nc12 | -5.21%
42 | CN(Cc1cccnc1)CC1CC12CCCC2 (stereo unspecified) | -0.243%

Row | Structure (SMILES) | cytotoxicity at 10 µM
43 | O=C1NCCN2CCN(C(=O)NCCc3ccccc3)CC12 (stereo unspecified) | 17.6%
44 | CC(C)=CCCC(C)CN1CCC(n2cc(C(=O)NCCO)nn2)CC1 (stereo unspecified) | 0.232%
45 | COc1ccc(CN(Cc2ccsc2)CC2CCCO2)cn1 (stereo unspecified) | -6.16%
46 | Cc1cc(CNC(=O)CC2CCN(C(C)C)CC2)n(C)n1 | -1.77%
47 | CN1CC2(CCCN(c3cnccn3)C2)OC1=O (stereo unspecified) | -43.2%
48 | Cc1ccc(CN(Cc2ccccn2)C(=O)[C@H]2CC[C@@H](N)C2)s1 | -0.327%
49 | CCN(C)C(=O)c1ccc(N2CCC(Oc3cccc(F)c3)CC2)nc1 | -23.7%
50 | CN(Cc1ccoc1)C(=O)C1CCN(C(=O)C2CCCC2)CC1 | -7.77%
51 | COC1CCCN(Cc2cc(O)c3cc(C)cc(C)c3n2)C1 (stereo unspecified) | 3.54%
52 | CCC(C(=O)N(Cc1ccccc1OC)C1CC1)n1cccn1 (stereo unspecified) | -44%
53 | O=C(c1cccnc1)N1CCOC(CCCc2ccccc2)C1 (stereo unspecified) | 7.07%
54 | Cc1nc(N)nc(C)c1CC(=O)NCc1ccc2nonc2c1 | 5.6%
55 | CC(C)CNC(=O)c1ccc2c(=O)n(-c3ccccc3)cnc2c1 | -5.52%
56 | CNC(=O)[C@@H]1C[C@@H](N)CN1C1CCN(c2ccccc2F)CC1 | -53.3%
57 | COc1cnc(C2(O)CCN(C(=O)c3cccnc3)CC2)c(OC)n1 | 0.41%
58 | CCc1noc(CN(C)CC(c2cccs2)N2CCOCC2)n1 (stereo unspecified) | -4.56%
59 | CN1C(=O)CN(C(=O)c2ccc(=O)n(C)c2)c2ccccc21 | -6.67%
60 | Cc1csc(N2CCN(C(=O)C(C)n3cncn3)CC2)n1 (stereo unspecified) | 0.652%
61 | CC(C)Sc1ncccc1C(=O)NCc1ccc(O)cc1 | -3.29%
62 | CCn1cnnc1C1CCN(C(=O)CCCOc2ccccc2)CC1 | 0.927%
63 | CC(=O)Nc1nc(CN2CCCC2Cn2cncn2)cs1 (stereo unspecified) | 0.222%

Row | Structure (SMILES) | cytotoxicity at 10 µM
64 | CCn1cnnc1C1CCN(C(=O)c2cc3c(s2)CCC3)CC1 | -8.93%
65 | CCc1nnc2n1CCN(C(=O)c1ccc(-c3ccco3)nc1C)C2 | -7.23%
66 | CC(OCC1CC1)C(=O)N1CCCN(Cc2cnn(C)c2)CC1 (stereo unspecified) | 2.55%
67 | Cn1ccc(C(=O)NCc2cccc(NC(=O)C3CCC3)c2)cc1=O | -10%
68 | Cc1noc(C2CCCN(C(=O)c3ccc(Br)o3)C2)n1 (stereo unspecified) | 1.73%
69 | Cc1cccc(Nc2cc(C)nc(C3CCN(C(C)C)C3)n2)n1 (stereo unspecified) | 9.93%
70 | c1cnc(N2CCC3(CCCN(CC4CC4)C3)CC2)nc1 | -3.24%
71 | CCCN1CCC(c2nc3ccc(NCc4ccccc4)cn3n2)CC1 | -125%
72 | CN(C)C1CC2(CCN(C(=O)NC3CC3)CC2)c2ccccc21 (stereo unspecified) | -112%
73 | CO[C@H]1CCN(Cc2cccs2)[C@@H]2CN(Cc3ccncc3)C[C@H]12 | 2.31%
74 | Cn1ccnc1CN1CCC2(CC1)COC2 | 6.81%
75 | O=C(NC1CC1)[C@H]1C[C@@H]2CCN(Cc3ccc4c(c3)OCO4)C[C@@H]2O1 | 0.782%
76 | CC(C)NC(=O)[C@H]1C[C@H]2OCC[C@H]2N(Cc2ccc3ccccc3n2)C1 | -56.3%
77 | O=S(=O)(C1CC1)N1CCc2onc(COc3ccccn3)c2C1 | -4.38%
78 | COCc1cnc2n1CCN(C(=O)c1ccc3ccccc3n1)C2C (stereo unspecified) | -112%
79 | Cc1ccc(N2CCC3(CN(Cc4cccs4)CCC3(F)F)C2)nn1 (stereo unspecified) | 8.39%
80 | COCCN1CCCCC12CC(=O)N(c1cccc(C#N)c1)C2 (stereo unspecified) | -102%
81 | CC(C)CCN1C[C@@H]2C[C@H](C(=O)NCC(C)C)[C@H](C1)O2 | 5.9%
